Experimental data reported in BindingDB's records for doi:10.1016/j.bmcl.2006.08.108 (Merck Sharp and Dohme Research Laboratories, 2006).

Biological target: 5-hydroxytryptamine receptor 2A (Homo sapiens, UniProt P28223)
Experiment: Displacement of [3H]ketanserin from human 5HT2A receptor expressed in CHOK1 cells
Method in brief: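 Membranes from confluent CHO K1 cells expressing human 5-HT2A were incubated with [3H]ketanserin (76 Ci/mmol) for 15 min at 37 °C with shaking at 180 rpm. Buffer was 50 mM Tris pH 7.7, 0.1% ascorbate, pargyline, MgSO4 and 0.5 mM EDTA. Bound and free ligand were separated by GF/B filtration and the filters counted. Mianserin defined non-specific binding. Five-point log titrations were fitted with a four-parameter curve to give IC50 and Ki.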

5-hydroxytryptamine receptor 2A, sequence (P28223 whole entry): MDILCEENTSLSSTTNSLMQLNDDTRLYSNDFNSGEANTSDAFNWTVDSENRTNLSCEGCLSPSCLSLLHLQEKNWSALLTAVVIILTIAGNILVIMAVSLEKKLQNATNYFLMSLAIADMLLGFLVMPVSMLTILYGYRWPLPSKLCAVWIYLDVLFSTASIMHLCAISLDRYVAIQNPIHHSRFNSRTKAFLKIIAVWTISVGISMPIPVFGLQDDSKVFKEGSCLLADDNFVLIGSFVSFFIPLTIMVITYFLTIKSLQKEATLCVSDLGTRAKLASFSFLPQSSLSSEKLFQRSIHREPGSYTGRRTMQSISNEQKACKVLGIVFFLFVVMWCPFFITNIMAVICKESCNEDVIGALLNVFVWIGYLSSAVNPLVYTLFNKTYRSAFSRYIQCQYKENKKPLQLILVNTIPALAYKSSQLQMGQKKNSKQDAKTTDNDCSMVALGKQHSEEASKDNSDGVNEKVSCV

| SMILES | IC50 |
| --- | --- |
| Cc1ccc(C2=NCCN=C(NC(C)(C)C)C2)cc1 [N-tert-butyl-7-p-tolyl-2,3-dihydro-1H-1,4-diazepin-5-amine] | 0.011 µM |
| CCN(CC)C1=NCCN=C(c2ccccc2F)C1 [N,N-diethyl-7-(2-fluorophenyl)-2,3-dihydro-1H-1,4-diazepin-5-amine] | > 1 µM |
| CC(C)(C)NC1=NCCN=C(c2ccc(F)cc2F)C1 [N-tert-butyl-7-(2,4-difluorophenyl)-2,3-dihydro-1H-1,4-diazepin-5-amine] | 0.011 µM |
| Cc1ccc(C2=NCCN=C(N3CCNCC3)C2)cc1 [5-(piperazin-1-yl)-7-p-tolyl-2,3-dihydro-1H-1,4-diazepine] | > 1 µM |
| CCN(CC)C1=NCCN=C(c2ccc(C)cc2)C1 [N,N-diethyl-7-p-tolyl-2,3-dihydro-1H-1,4-diazepin-5-amine] | > 1 µM |
| Cc1ccc(C2=NCCN=C(N3CCOCC3)C2)cc1 [5-morpholino-7-p-tolyl-2,3-dihydro-1H-1,4-diazepine] | > 1 µM |
